Columns and labels:
Format in all cases: cell-based
[1] = target: T1, Muscarinic acetylcholine receptor M4 (Homo sapiens, UniProt P08173); test: Binding affinity towards cloned human muscarinic acetylcholine receptor M4 stably expressed in CHO-K1 cells using [3H]N-methylscopolamine
T1 sequence (P08173 whole entry): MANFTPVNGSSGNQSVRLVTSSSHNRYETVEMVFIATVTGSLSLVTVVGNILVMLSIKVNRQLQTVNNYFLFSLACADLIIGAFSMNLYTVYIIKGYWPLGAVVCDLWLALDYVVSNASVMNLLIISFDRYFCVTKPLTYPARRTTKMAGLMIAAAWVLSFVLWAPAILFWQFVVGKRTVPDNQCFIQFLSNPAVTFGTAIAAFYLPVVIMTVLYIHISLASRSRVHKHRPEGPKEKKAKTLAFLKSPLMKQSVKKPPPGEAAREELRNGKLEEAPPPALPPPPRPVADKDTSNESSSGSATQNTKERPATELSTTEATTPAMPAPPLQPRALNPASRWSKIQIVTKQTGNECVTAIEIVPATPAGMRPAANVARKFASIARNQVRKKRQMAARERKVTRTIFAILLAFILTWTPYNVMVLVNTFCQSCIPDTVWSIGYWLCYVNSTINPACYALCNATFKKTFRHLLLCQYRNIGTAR

[2] = target: T2, Muscarinic acetylcholine receptor M1 (Homo sapiens, UniProt P11229); test: Binding affinity towards cloned human muscarinic acetylcholine receptor M1 stably expressed in CHO-K1 cells using [3H]N-methylscopolamine
T2 sequence (P11229 whole entry): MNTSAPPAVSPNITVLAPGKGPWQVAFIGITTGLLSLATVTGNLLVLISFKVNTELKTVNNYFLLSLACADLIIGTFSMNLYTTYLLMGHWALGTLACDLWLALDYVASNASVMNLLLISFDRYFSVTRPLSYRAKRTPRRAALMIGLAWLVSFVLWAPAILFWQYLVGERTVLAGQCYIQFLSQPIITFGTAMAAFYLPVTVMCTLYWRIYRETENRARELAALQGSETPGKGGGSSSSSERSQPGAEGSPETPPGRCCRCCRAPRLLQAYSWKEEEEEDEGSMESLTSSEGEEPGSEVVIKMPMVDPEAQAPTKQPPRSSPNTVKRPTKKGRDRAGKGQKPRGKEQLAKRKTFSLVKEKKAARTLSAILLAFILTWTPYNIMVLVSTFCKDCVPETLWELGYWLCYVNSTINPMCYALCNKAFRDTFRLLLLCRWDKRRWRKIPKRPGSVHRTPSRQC

[3] = target: Muscarinic acetylcholine receptor M3 (Homo sapiens, UniProt P20309); test: Binding affinity towards cloned human muscarinic acetylcholine receptor M3 stably expressed in CHO-K1 cells using [3H]N-methylscopolamine
Sequence of Muscarinic acetylcholine receptor M3 (P20309 whole entry): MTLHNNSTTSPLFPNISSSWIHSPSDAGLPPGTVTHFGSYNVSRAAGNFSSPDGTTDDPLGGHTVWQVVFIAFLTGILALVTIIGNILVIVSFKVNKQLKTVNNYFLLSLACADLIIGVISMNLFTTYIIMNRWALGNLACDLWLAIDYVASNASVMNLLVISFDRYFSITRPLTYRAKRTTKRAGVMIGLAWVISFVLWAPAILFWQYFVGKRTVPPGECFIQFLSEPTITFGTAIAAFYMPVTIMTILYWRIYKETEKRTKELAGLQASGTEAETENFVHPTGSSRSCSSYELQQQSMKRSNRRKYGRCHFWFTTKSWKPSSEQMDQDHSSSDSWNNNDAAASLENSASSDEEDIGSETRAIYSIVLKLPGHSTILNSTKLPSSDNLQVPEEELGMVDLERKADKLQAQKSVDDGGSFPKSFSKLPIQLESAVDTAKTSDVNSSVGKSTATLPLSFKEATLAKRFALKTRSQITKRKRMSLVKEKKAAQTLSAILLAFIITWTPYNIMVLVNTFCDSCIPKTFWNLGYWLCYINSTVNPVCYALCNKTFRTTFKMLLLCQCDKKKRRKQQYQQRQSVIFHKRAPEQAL

[4] = target: T3, Muscarinic acetylcholine receptor M5 (Homo sapiens, UniProt P08912); test: Binding affinity towards cloned human muscarinic acetylcholine receptor M5 stably expressed in CHO-K1 cells using [3H]N-methylscopolamine
T3 sequence (P08912 whole entry): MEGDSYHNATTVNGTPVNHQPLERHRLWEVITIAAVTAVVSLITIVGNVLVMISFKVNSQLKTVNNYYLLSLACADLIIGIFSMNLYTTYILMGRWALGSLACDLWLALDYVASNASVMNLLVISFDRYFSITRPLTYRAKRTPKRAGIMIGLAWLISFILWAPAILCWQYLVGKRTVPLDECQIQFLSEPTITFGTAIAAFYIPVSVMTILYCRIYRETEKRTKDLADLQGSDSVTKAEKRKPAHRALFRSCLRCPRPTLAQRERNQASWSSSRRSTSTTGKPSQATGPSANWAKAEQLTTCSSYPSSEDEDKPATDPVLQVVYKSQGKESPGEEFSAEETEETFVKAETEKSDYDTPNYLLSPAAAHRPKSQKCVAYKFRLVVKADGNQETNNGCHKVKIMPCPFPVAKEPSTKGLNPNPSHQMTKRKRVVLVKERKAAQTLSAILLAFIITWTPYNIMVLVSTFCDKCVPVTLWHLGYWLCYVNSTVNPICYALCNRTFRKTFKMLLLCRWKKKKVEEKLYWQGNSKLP

[5] = target: T4, Muscarinic acetylcholine receptor M2 (Homo sapiens, UniProt P08172); test: Binding affinity towards cloned human muscarinic acetylcholine receptor M2 stably expressed in CHO-K1 cells using [3H]N-methylscopolamine
T4 sequence (P08172 whole entry): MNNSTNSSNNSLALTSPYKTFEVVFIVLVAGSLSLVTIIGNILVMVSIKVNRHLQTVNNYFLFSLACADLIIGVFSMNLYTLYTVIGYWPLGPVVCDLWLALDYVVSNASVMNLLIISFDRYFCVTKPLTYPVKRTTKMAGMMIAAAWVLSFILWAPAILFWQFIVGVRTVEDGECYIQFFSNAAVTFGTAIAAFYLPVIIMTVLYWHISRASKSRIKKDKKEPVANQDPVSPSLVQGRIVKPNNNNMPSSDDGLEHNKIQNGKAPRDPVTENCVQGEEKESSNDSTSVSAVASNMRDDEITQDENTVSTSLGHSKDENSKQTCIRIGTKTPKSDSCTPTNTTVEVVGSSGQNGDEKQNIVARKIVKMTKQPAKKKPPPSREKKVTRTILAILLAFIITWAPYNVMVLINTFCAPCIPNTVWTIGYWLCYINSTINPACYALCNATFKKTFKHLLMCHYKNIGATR

[6] = target: Histamine H1 receptor (Homo sapiens, UniProt P35367); test: Compound was evaluated for binding affinity towards cloned human histamine H1 receptors stably expressed in CHO-K1 cells using [3H]mepyramine
Sequence of Histamine H1 receptor (P35367 whole entry): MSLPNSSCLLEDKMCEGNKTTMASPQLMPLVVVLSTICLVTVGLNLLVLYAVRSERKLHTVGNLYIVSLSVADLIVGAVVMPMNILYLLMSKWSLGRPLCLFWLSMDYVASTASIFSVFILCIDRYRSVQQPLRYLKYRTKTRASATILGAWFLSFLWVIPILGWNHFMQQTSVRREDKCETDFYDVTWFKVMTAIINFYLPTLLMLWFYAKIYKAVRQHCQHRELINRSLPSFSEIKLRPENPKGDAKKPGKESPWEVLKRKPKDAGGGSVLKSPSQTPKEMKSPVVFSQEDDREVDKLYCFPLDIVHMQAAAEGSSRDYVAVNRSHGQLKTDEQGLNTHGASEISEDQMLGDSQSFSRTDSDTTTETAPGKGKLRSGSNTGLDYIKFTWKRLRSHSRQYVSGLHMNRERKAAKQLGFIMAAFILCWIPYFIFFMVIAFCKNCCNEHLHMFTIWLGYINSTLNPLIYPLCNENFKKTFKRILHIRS
How it was run: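 CHO-K1 membranes with stable human H1 receptor, 18 µg/mL final protein. […] Nonspecific binding with 0.1 mM terfenadine. Filtered and counted. Ki by Cheng-Prusoff. pKi mean ± SD, ≥3 experiments in duplicate.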

Ki [1] | Ki [2] | Ki [3] | Ki [4] | Ki [5] | Ki [6] | SMILES
295 nM | 191 nM | 138 nM | 759 nM | 30.2 nM | 69.2 nM | C[C@@H](C1=C(CCN(C)C)Cc2ccccc21)c1ccccn1
4170 nM | 1550 nM | 1170 nM | 6030 nM | 1070 nM | – | COc1ccc2c(c1)CC(CCN(C)C)=C2C(C)c1ccccn1 (configuration not stated)
331 nM | 151 nM | 95.5 nM | 724 nM | 33.1 nM | 0.813 nM | CC(C1=C(CCN(C)C)Cc2cc(Cl)ccc21)c1ccccn1 (configuration not stated)
87100 nM | 53700 nM | 135000 nM | 41700 nM | 93300 nM | – | CN(C)CCNC(=O)C1=C(Cc2ccncc2)c2ccccc2C1
457 nM | 447 nM | 955 nM | 2090 nM | 44.7 nM | – | CCN(CC)CCC1=C(C(C)c2ccccn2)c2ccccc2C1 (configuration not stated)
741 nM | 347 nM | 501 nM | 912 nM | 363 nM | – | CC(C1=C(CCN(C)C)Cc2ccc(Cl)cc21)c1ccccn1 (configuration not stated)
1700 nM | 891 nM | 575 nM | 3240 nM | 263 nM | – | CC(C1=C(CCCN(C)C)Cc2ccccc21)c1ccccn1 (configuration not stated)
2400 nM | 1580 nM | 1550 nM | 3630 nM | 234 nM | – | CN(C)CCC1=C(Cc2ccccn2)c2ccccc2C1
13200 nM | 3550 nM | 8130 nM | 11200 nM | 6030 nM | – | CN(C)CCOC(=O)C1=C(Cc2cccnc2)c2ccccc2C1
8320 nM | 4270 nM | 11700 nM | 10200 nM | 6760 nM | – | CN(C)CCC1=C(Cc2ccncc2)c2ccccc2C1
617 nM | 245 nM | 631 nM | 302 nM | 676 nM | – | CCCC(C1=C(CCN(C)C)Cc2ccccc21)c1ccccn1 (configuration not stated)
372 nM | 158 nM | 288 nM | 309 nM | 257 nM | – | CC(C1=C(CCN(C)C)Cc2ccccc21)c1ccccc1 (configuration not stated)
129 nM | 43.7 nM | 67.6 nM | 66.1 nM | 229 nM | – | CN(C)CCC1=C(C(c2ccccc2)c2ccccn2)c2ccccc2C1 (configuration not stated)
603 nM | 229 nM | 741 nM | 1120 nM | 51.3 nM | – | CC(C1=C(CN(C)C(C)C)Cc2ccccc21)c1ccccn1 (configuration not stated)
437 nM | 603 nM | 708 nM | 2000 nM | 32.4 nM | 7.24 nM | CC(C1=C(CCN(C)CCF)Cc2ccccc21)c1ccccn1 (configuration not stated)
14800 nM | 5370 nM | 8910 nM | 17400 nM | 4900 nM | – | CN(C)CCOC(=O)C1=C(Cc2ccccn2)c2ccccc2C1
8510 nM | 3720 nM | 3160 nM | 8910 nM | 1020 nM | – | COc1ccc2c(c1)C(C(C)c1ccccn1)=C(CCN(C)C)C2 (configuration not stated)
2000 nM | 871 nM | 1050 nM | 3240 nM | 912 nM | – | CSc1ccc2c(c1)C(C(C)c1ccccn1)=C(CCN(C)C)C2 (configuration not stated)

Ki [1] | Ki [2] | Ki [3] | Ki [4] | Ki [5] | Ki [6] | SMILES
26900 nM | 16200 nM | 24000 nM | 45700 nM | 14800 nM | – | CN(C)CCNC(=O)C1=C(Cc2ccccn2)c2ccccc2C1
3240 nM | 1620 nM | 2510 nM | 5890 nM | 1950 nM | – | Cc1ccc2c(c1)C(C(C)c1ccccn1)=C(CCN(C)C)C2 (configuration not stated)
646 nM | 331 nM | 263 nM | 1050 nM | 112 nM | – | CC(C1=C(CCN(C)C)Cc2ccc(F)cc21)c1ccccn1 (configuration not stated)
832 nM | 224 nM | 282 nM | 776 nM | 107 nM | – | CCC(C1=C(CCN(C)C)Cc2cc(Cl)ccc21)c1ccccn1 (configuration not stated)
661 nM | 240 nM | 309 nM | 676 nM | 97.7 nM | – | CCC(C1=C(CCN(C)C)Cc2ccccc21)c1ccccn1 (configuration not stated)
1410 nM | 562 nM | 501 nM | 1450 nM | 589 nM | – | Cc1ccc2c(c1)CC(CCN(C)C)=C2C(C)c1ccccn1 (configuration not stated)
1910 nM | 1910 nM | 1780 nM | 2340 nM | 851 nM | – | CC(C1=C(CCN2CCCCC2)Cc2ccccc21)c1ccccn1 (configuration not stated)
1230 nM | 1050 nM | 1910 nM | 2000 nM | 398 nM | – | CC(C1=C(CCN2CCCC2)Cc2ccccc21)c1ccccn1 (configuration not stated)
7410 nM | 3720 nM | 8130 nM | 7940 nM | 5370 nM | – | CN(C)CCC1=C(Cc2cccnc2)c2ccccc2C1
1000 nM | 871 nM | 1820 nM | 2190 nM | 145 nM | – | CC(C1=C(CCN(C)C(C)C)Cc2ccccc21)c1ccccn1 (configuration not stated)
46800 nM | 49000 nM | 49000 nM | 66100 nM | 39800 nM | – | CN(C)CCNC(=O)C1=C(Cc2cccnc2)c2ccccc2C1
4170 nM | 4370 nM | 2750 nM | 2690 nM | 1450 nM | – | CC(C1=C(CCN2CCOCC2)Cc2ccccc21)c1ccccn1 (configuration not stated)
81.3 nM | 52.5 nM | 25.7 nM | 372 nM | 15.5 nM | – | CN(C)CCC1=C(C(C)(C)c2ccccn2)c2ccccc2C1
97.7 nM | 34.7 nM | 31.6 nM | 87.1 nM | 12.3 nM | 28.8 nM | CC(C1=C(CN(C)C)Cc2ccccc21)c1ccccn1 (configuration not stated)
741 nM | 741 nM | 2240 nM | 2190 nM | 25.1 nM | – | CC(C1=C(CCN(C(C)C)C(C)C)Cc2ccccc21)c1ccccn1 (stereo in doubt; 19)
5500 nM | 5890 nM | 20900 nM | 5130 nM | 575 nM | 219 nM | CC(C1=C(CCN(C(C)C)C(C)C)Cc2ccccc21)c1ccccn1 (stereo in doubt; (+)-19)
1780 nM | 1550 nM | 4070 nM | 11700 nM | 42.7 nM | 2450 nM | CC(C1=C(CCN(C(C)C)C(C)C)Cc2ccccc21)c1ccccn1 (stereo in doubt; (-)-19)
– | – | – | – | – | 0.692 nM | CC(C1=C(CCN(C)C)Cc2ccccc21)c1ccccn1 (configuration not stated) [DIMETHINDENE]

— ChEMBL document CHEMBL1136812, “Structure-activity relationships of dimethindene derivatives as new M2-selective muscarinic receptor antagonists” (J Med Chem, 2003)
